High-throughput results as filed in PubChem.
Most compounds without a hit are left out; they make up all but 5.1% or so of the library.
STAT1 act – STAT1 signaling activators, primary screen, cell-based, HTS, luciferase reporter | 200,000 compounds, 2.6% hits | NIH 3T3 STAT1-luciferase reporter, IFN-gamma, luminescence; 100% = IFN-gamma alone, no compound | activation (% of control), % at 5.5 µM;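 active = activation above the screen-wide mean activation plus 3 SD, cut at about 130% in these data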
NF-kB expr up – activators of NF-kB expression in neurons, primary screen, cell-based, HTS | human neuronal cells, NF-kB reporter expression; hits give high values | fold change at 12.5 µM | 190,000 compounds, 1.6% hits | AID 1239, 2008; in the data active = fold change above about 3.3
STAT1 inh – STAT1 signaling inhibitors, primary screen, cell-based, HTS, luciferase reporter | inhibition, % at 5.5 µM | NIH 3T3 STAT1-luciferase reporter, IFN-gamma, luminescence | 200,000 compounds, 0.35% hits;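 active = inhibition above a set limit, the mean inhibition across all tested compounds plus 3 SD, cut at about 34% in these data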
APP 5'UTR act – activators of APP 5'UTR luciferase reporter, primary screen, SH-SY5Y cells; SH-SY5Y APP 5'UTR luciferase reporter, luminescence; zero percent = DMSO vehicle wells; AID 1276, 2008; activation, % at 2 µM; 190,000 compounds, 1% hits;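 active = activation above a set limit, based on mean plus 3 SD of controls, cut at about 140% in these data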
STAT3 activator – IL-6 driven STAT3 reporter potentiators, primary screen, U3A cells, luciferase, luminescence, MLSCN library | 190,000 compounds, 0.91% hits | IL-6 STAT3-luciferase reporter; 100% = signal with IL-6 EC80 alone | activation (% of control), % at 5.6 µM;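 active = activation above the screen-wide mean of compound activation plus 3 SD, cut at about 130% in these data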
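Test system: Human STAT1-deficient U3A cells with stable STAT3-luciferase reporter | Also added: Interleukin-6, 33 ng/mL | Timing: Compound pre-incubation 1 h before IL-6, then 6 h stimulation at 37 °C | Technique: Luciferase reporter luminescence | Read-out: Percent of IL-6-only median luminescence | Benchmarks: IL-6-only wells as 100% reference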
STAT3 inh-1 – IL-6 driven STAT3 reporter inhibitors, primary screen, U3A cells, luciferase, luminescence, MLSCN library | IL-6 STAT3-luciferase reporter; host cell line lacks STAT1 | inhibition, % at 5.5 µM | 190,000 compounds, 0.89% hits | AID 862, 2007;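 active = inhibition above the mean inhibition across all screened compounds plus 3 SD, cut at about 44% in these data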
STAT3 inh-2 – STAT3 reporter inhibitors, retest of hits, confirmation, U3A cells, luciferase, luminescence; shares compounds with STAT3 inh-1; IL-6 STAT3 luciferase reporter; cell line lacks STAT1; inhibition, % at 5.7 µM; 1,200 compounds, 45% hits; AID 1265, 2008;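 active = inhibition above the hit cutoff computed for the primary STAT3 screen, cut at about 44% in these data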
NFkB inh STAT3ct – NF-kB reporter inhibitors in human cells, confirmation, counter-screen for STAT3 inhibitor project, cell-based, HEK293T, luciferase, TNF-alpha stimulus | 1,200 compounds, 36% hits | shares compounds with STAT3 inh-1 | inhibition, % at 5.7 µM | TNF-alpha induced;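 active = inhibition above the mean of solvent-only control wells plus 3 SD, cutoff set per campaign, cut at about 13% in these data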
STAT1 inh STAT3c – STAT1 reporter inhibitors, IFN-gamma induced, confirmation, counter-screen for STAT3 inhibitor project, cell-based, NIH 3T3, luciferase luminescence | shares compounds with STAT3 inh-1 | NIH 3T3 STAT1-luciferase reporter | inhibition, % at 5.7 µM | 1,200 compounds, 27% hits;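 active = inhibition above the mean plus 3 SD of solvent-only control wells, limit set per screening run, cut at about 16% in these data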
Each line names hits and unclear results; the compound was inactive in the other large screens (follow-up assays come after a bar, where shown).

COc1ccccc1NC(=O)Cc1nn(C)c(=O)c2ccccc12	STAT3 inh-1 54 | STAT3 inh-2 54 | NFkB inh STAT3ct 13 | STAT1 inh STAT3c 18
Cc1csc(NC(=O)Cc2nn(C)c(=O)c3ccccc23)n1	STAT3 inh-1 54 | STAT3 inh-2 60 | NFkB inh STAT3ct 18 | STAT1 inh STAT3c 21
CCN(CC)S(=O)(=O)c1ccc(NC(=O)c2ccc(N(C)S(C)(=O)=O)cc2)cc1	STAT3 inh-1 80 | STAT3 inh-2 72 | NFkB inh STAT3ct 29 | STAT1 inh STAT3c inactive
Cc1ccc(C(=O)Oc2ccccc2N2C(=O)C3CCCCC3C2=O)cc1 (stereo not drawn)	STAT3 inh-1 53.7 | STAT3 inh-2 inactive | NFkB inh STAT3ct inactive | STAT1 inh STAT3c inactive
O=C(COc1ccc(Cl)cc1)Nc1ccc(N2CCN(C(=O)c3ccco3)CC2)cc1	STAT3 inh-1 60.7 | STAT3 inh-2 inactive | NFkB inh STAT3ct inactive | STAT1 inh STAT3c inactive
O=[N+]([O-])c1ccc(N/N=C/c2c[nH]c3ccccc23)cc1	STAT3 inh-1 47.8 | STAT3 inh-2 inactive | NFkB inh STAT3ct inactive | STAT1 inh STAT3c inactive
Cc1cc(Cl)c(S(=O)(=O)N2CCSCC2)cc1OCC(=O)NC1CCCCC1	STAT3 inh-1 67 | STAT3 inh-2 67 | NFkB inh STAT3ct 15 | STAT1 inh STAT3c inactive
COc1cc(N/N=C/c2ccc(N(C)C)cc2)ncn1	NF-kB expr up 4.13, APP 5'UTR act 135.3, STAT3 inh-1 61.2 | STAT3 inh-2 inactive | NFkB inh STAT3ct inactive | STAT1 inh STAT3c inactive
COc1cc(CC(=O)OCC(=O)Nc2sccc2C(N)=O)cc(OC)c1OC	STAT3 inh-1 58.2 | STAT3 inh-2 55.0 | NFkB inh STAT3ct inactive | STAT1 inh STAT3c 21.6
CC(=O)c1cnc2c(-c3ccccc3)cnn2c1C	none
COc1ccc2cc(-c3cc(C(=O)OCC(=O)Nc4c(C)n(C)n(-c5ccccc5)c4=O)c4ccccc4n3)ccc2c1	NF-kB expr up 3.4, STAT3 inh-1 47 | STAT3 inh-2 56 | NFkB inh STAT3ct inactive | STAT1 inh STAT3c inactive
COc1ccc(OC)c(NC(=O)CN(C)CC(=O)Nc2ccccc2Br)c1	none
COc1ccc(C(=O)Nn2c(SCC(=O)NC3CCCCC3)nc3ccccc3c2=O)cc1	STAT3 inh-1 51.3 | STAT3 inh-2 inactive | NFkB inh STAT3ct inactive | STAT1 inh STAT3c inactive
O=C(O/N=C(\c1ccccc1)c1ccccn1)c1ccc(Cl)c(Cl)c1	none
COc1ccc(S(=O)(=O)N2CC(O)CC2C(=O)OCC(=O)Nc2ccc(Cl)cn2)cc1 (stereo not drawn)	none
COc1ccc(C2CCCN2C(=S)Nc2ccc(C)cc2C)cc1OC (stereo not drawn)	none
COc1cc(/C=N/NC(=O)CCC(=O)NCc2ccccc2)cc(OC)c1OC	none
CCOC(=O)C1CCCN(S(=O)(=O)c2ccc(S(=O)(=O)N(CC)CC)cc2)C1 (stereo not drawn)	STAT3 inh-1 77.9 | STAT3 inh-2 83.2 | NFkB inh STAT3ct 33.6 | STAT1 inh STAT3c 26.7
O=C(Nc1ccccc1)Nc1ncc([N+](=O)[O-])s1	NF-kB expr up 4.09, STAT3 inh-1 54.4 | STAT3 inh-2 inactive | NFkB inh STAT3ct inactive | STAT1 inh STAT3c inactive
COc1ccc(CCNC(=O)c2cc(-c3ccccc3OC)on2)cc1OC	none
c1ccc(-c2ccc(-c3ccccn3)nn2)nc1	STAT3 inh-1 51 | STAT3 inh-2 inactive | NFkB inh STAT3ct inactive | STAT1 inh STAT3c inactive
CC1CCN(c2c([N+](=O)[O-])nn(-c3ccc4c(c3)OCCO4)[n+]2[O-])CC1	none (no result: APP 5'UTR act)
CS(=O)(=O)N1CCc2cc(-c3csc(NC(=O)Cc4ccccc4)n3)ccc21	STAT3 inh-1 53.2 | STAT3 inh-2 46.4 | NFkB inh STAT3ct inactive | STAT1 inh STAT3c inactive
COc1cc(S(=O)(=O)N2CCCCCC2)ccc1Cl	none
O=C(Nc1ccc(S(=O)(=O)Nc2ccccc2)cc1)c1ccc(CN2CCOCC2)cc1	STAT3 inh-1 83.9 | STAT3 inh-2 77.5 | NFkB inh STAT3ct 27.5 | STAT1 inh STAT3c inactive
CC(C)Oc1cccc(C(=O)C2CCCN(Cc3ccc(Oc4ncccn4)cc3)C2)c1 (stereo not drawn)	none
O=C(COC(=O)c1ccc(Br)o1)Nc1ccc(S(=O)(=O)N2CCCC2)cc1	none
CN(C)c1ccc(NC(=O)c2cnsn2)cc1	STAT3 inh-1 50.1 | STAT3 inh-2 inactive | NFkB inh STAT3ct inactive | STAT1 inh STAT3c inactive
Cc1ccc(Nc2nnc(SCc3cc(=O)n4ccsc4n3)s2)c(C)c1	none
N#CC1=C(N)S[C@H](C(=O)C23CC4CC(CC(C4)C2)C3)[C@H]1c1ccncc1	none
Cc1ccc(SCC(=O)Nc2nccs2)cc1	none
COc1cc(N/N=C/c2ccccc2O)ncn1	none
Cn1c(-c2ccc(Cl)cc2)cnc1N	none
Cc1nc2cc3nc(C)sc3cc2s1	none
Clc1ccc2oc(-c3ccccc3)nc2c1	none
c1ccc(OCCn2cnc3ccccc32)cc1	none
Cc1ccc(NC(=O)Nc2ccnc(-c3cccnc3)n2)cc1	STAT3 inh-1 66 | STAT3 inh-2 70 | NFkB inh STAT3ct inactive | STAT1 inh STAT3c 23
COc1ccccc1CNc1ccccc1F	none
COc1ccc(CCNC(=O)C2CCCCC2C(=O)O)cc1OC (stereo not drawn)	none
COc1ccc(CC(=O)Nc2cccc(-c3nnc(-c4ccc(C)cc4)o3)c2)cc1OC	none
Cc1cc(Cl)c(S(=O)(=O)N2CCCCCC2)cc1OCC(=O)NC1CCCCC1	STAT3 inh-1 82 | STAT3 inh-2 83 | NFkB inh STAT3ct 31 | STAT1 inh STAT3c 16
Cc1cc2c(cc1C)CSC(c1ccccc1O)SC2	none
